Results reported in article PMC4075068 (Bioorganic & medicinal chemistry letters, 2014).

Assays:
tier 1 DMPK panel = format: in vitro ADME; settings: compared with 10b
the other mGlus = test: mGlu family selectivity screen, fold-shift of glutamate response; format: cell-based; settings: 10 μM
Method in brief: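 Fold-shift of glutamate-evoked signaling measured at group I and group III mGlu receptors. Group I receptors read out by calcium response; group III receptors read out by GIRK response.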

rat mGlu3 = rat mGlu3 (Rattus norvegicus, UniProt P31422); format: cell-based
Chain of rat mGlu3 (P31422 23-879): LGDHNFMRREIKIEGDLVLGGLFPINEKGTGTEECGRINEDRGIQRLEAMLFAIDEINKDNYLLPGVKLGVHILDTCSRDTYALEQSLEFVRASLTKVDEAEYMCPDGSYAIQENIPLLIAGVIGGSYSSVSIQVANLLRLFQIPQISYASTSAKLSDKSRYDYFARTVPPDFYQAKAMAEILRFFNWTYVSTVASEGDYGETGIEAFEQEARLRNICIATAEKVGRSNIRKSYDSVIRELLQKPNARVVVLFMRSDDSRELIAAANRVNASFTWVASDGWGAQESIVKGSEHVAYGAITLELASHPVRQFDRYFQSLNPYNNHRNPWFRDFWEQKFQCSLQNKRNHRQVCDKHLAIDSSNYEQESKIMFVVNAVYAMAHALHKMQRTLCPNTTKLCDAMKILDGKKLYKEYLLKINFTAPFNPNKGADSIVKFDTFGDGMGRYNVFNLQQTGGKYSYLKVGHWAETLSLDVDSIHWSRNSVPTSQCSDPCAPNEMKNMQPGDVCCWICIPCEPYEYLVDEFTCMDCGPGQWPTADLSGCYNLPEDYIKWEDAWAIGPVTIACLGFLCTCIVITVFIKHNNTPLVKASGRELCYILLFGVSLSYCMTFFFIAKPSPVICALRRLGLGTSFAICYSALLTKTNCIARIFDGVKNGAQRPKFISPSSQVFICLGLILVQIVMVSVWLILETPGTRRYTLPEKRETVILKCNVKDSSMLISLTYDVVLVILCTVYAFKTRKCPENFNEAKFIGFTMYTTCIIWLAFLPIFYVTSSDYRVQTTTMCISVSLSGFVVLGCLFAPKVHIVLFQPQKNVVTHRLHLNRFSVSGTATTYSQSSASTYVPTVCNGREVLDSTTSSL
Method in brief: (§1)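 Kinetic plate-based calcium fluorescence readout in cells expressing mGlu2 or mGlu3. For IC50, the test compound was titrated from 1 nM upward against an EC76 of glutamate at mGlu2 or an EC87 at mGlu3. For mechanism, the test compound was held at several fixed concentrations while glutamate was titrated from 1 nM upward, and shifts in the glutamate curve were assessed. Three independent experiments.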

[1] = predicted hepatic clearance, human; format: in vitro ADME
mGlu2 = mGlu2 (Rattus norvegicus, UniProt P31421); test: mGlu family selectivity screen, fold-shift of glutamate response; format: cell-based; settings: 10 μM
Chain of mGlu2 (P31421 19-872): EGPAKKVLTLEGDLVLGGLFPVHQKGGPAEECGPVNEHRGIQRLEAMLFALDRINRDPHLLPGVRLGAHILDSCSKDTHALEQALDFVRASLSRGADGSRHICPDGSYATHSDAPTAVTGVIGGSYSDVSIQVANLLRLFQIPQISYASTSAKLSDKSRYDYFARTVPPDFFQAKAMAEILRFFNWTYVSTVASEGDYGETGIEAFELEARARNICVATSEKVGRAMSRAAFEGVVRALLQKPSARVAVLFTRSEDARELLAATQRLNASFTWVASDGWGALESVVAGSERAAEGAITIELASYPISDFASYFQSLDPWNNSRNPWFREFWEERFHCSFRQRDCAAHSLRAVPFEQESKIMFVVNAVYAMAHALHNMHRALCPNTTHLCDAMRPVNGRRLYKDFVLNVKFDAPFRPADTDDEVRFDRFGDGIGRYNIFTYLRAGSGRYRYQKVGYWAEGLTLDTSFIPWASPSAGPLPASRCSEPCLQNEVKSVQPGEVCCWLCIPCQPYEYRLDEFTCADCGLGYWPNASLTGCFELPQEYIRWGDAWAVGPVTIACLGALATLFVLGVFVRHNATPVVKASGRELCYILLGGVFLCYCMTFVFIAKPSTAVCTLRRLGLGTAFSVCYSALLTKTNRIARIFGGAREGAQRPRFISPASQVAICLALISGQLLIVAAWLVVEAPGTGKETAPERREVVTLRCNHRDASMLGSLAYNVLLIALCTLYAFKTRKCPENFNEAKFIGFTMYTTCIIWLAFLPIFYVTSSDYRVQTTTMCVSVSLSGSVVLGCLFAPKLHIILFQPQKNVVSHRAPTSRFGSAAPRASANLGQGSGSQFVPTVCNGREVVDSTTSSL

mGlu3 = mGlu3 (Rattus norvegicus, UniProt P31422); test: as above; format: cell-based; settings: 10 μM
Chain of mGlu3 (P31422 23-879): as the sequence (P31422 23-879) above

rat mGlu2 = rat mGlu2 (Rattus norvegicus, UniProt P31421); format: cell-based
Chain of rat mGlu2 (P31421 19-872): as the sequence (P31421 19-872) above
Method in brief: as §1

[2] = predicted hepatic clearance, rat; format: in vitro ADME
[3] = fixed concentrations against glutamate 1 nM – 30 μM

| SMILES | DMPK properties (tier 1 DMPK panel) | effect on responses of the other mGlus to glutamate (the other mGlus) | increase in potency at mGlu3 compared to 7d (rat mGlu3) | mechanism of action at mGlu3 (progressive fold-shift of glutamate response) (rat mGlu3; [3]) | predicted clearance CLhep, human [1] [mL/min/kg] | effect on glutamate response at mGlu2 (mGlu2) | effect on glutamate response at mGlu3 (mGlu3) | increase in potency at mGlu2 compared to 7d (rat mGlu2) [fold] | mechanism of action at mGlu2 (progressive fold-shift of glutamate response) (rat mGlu2; [3]) | predicted clearance CLhep, rat [2] [mL/min/kg] |
| --- | --- | --- | --- | --- | --- | --- | --- | --- | --- | --- |
| Cn1c(=O)c2ccc(-c3cccnc3)cc2n2nc(-c3ccc(F)cc3)cc12 [7ab] | similarly poor DMPK properties | – | – | – | – | – | – | – | – | – |
| Cn1c(=O)c2ccc(-c3cncnc3)cc2n2nc(-c3ccccc3)cc12 [10b, 4-methyl-2-phenyl-8-(pyrimidin-5-yl)pyrazolo[1,5-a]quinazolin-5(4H)-one] | – | did not alter the responses | over 2 fold | acting as a NAM | 18.7 | completely blocked the glutamate response | completely blocked the glutamate response | ~3.5 | acting as a NAM | 54.7 |
